Measured values as given in ChEMBL document CHEMBL4311956, “A Qualified Success: Discovery of a New Series of ATAD2 Bromodomain Inhibitors with a Novel Binding Mode Using High-Throughput Screening and Hit Qualification” (J Med Chem, 2019).

Legend:
[1] = target: Bromodomain-containing protein 3 (Homo sapiens, UniProt Q15059, Y348A); assay: Displacement of Alexa Fluor 647 labelled ligand from His6-tagged BRD3 BD1(1 to 435 residues)/BD2 Y348A mutant (unknown origin) after 30 mins by TR-FRET assay
Method in brief: (§1)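 BET selectivity by TR-FRET fluoroligand displacement. Uses tandem BET bromodomain constructs carrying a mutation in the non-assayed bromodomain.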

[2] = target: Bromodomain-containing protein 1 (Homo sapiens, UniProt O95696); assay: Inhibition of BRPF2 (unknown origin) by TR-FRET assay
Bromodomain-containing protein 1, sequence (O95696 whole entry, the tested form may be a part): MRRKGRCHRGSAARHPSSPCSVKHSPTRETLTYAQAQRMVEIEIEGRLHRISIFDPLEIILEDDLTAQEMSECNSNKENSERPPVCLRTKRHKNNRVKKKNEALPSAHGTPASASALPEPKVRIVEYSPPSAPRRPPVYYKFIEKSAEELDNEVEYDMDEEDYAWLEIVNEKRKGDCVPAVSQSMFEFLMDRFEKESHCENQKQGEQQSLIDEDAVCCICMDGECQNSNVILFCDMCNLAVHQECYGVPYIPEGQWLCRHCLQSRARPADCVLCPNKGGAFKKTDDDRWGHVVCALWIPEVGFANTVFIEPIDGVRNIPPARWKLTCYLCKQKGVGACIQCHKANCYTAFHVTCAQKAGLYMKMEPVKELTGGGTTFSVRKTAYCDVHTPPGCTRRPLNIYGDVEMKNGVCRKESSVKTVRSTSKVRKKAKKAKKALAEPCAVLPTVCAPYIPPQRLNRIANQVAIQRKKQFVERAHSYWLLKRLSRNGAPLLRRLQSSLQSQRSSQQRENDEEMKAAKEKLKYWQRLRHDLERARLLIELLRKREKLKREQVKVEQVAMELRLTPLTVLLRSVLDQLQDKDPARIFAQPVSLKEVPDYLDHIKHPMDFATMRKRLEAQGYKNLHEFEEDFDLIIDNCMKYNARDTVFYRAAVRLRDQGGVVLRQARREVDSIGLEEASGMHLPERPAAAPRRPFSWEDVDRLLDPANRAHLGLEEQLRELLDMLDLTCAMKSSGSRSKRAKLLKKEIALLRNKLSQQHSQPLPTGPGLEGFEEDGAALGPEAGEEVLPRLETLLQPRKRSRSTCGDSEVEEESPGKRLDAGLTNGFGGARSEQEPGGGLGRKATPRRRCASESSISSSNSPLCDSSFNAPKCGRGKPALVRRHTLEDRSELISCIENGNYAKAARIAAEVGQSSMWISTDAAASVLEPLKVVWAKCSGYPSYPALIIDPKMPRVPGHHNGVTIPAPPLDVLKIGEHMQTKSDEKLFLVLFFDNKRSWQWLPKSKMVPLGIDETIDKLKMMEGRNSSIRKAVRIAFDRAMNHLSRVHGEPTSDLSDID

[3] = species: Homo sapiens; assay: (§2) Selectivity ratio, ratio of inhibition of TAF1 BD2 (unknown origin) to displacement of SGRG-K(Ac)-GG-K(Ac)-GLG-K(Ac)-GGAKRHRKV-biotin) from His6/FLAG-tagged TEV fused ATAD2 bromodomain (981 to 1121 residues) expressed in Escherichia coli BL21(DE3) cells
[4] = target: Bromodomain testis-specific protein (Homo sapiens, UniProt Q58F21, Y309A); assay: Displacement of Alexa Fluor 647 labelled ligand from His6/FLAG-tagged TEV fused BRDT BD1(1 to 397 residues)/BD2 Y309A mutant (unknown origin) after 30 mins by TR-FRET assay; method in brief: as §1
[5] = target: Bromodomain-containing protein 2 (Homo sapiens, UniProt P25440, Y386A); assay: Displacement of Alexa Fluor 647 labelled ligand from His6-tagged BRD2 BD1 (1 to 473 residues)/BD2 Y386A mutant (unknown origin) after 30 mins by TR-FRET assay; method in brief: as §1
Bromodomain-containing protein 2, sequence (P25440 whole entry Y386A, the tested form may be a part): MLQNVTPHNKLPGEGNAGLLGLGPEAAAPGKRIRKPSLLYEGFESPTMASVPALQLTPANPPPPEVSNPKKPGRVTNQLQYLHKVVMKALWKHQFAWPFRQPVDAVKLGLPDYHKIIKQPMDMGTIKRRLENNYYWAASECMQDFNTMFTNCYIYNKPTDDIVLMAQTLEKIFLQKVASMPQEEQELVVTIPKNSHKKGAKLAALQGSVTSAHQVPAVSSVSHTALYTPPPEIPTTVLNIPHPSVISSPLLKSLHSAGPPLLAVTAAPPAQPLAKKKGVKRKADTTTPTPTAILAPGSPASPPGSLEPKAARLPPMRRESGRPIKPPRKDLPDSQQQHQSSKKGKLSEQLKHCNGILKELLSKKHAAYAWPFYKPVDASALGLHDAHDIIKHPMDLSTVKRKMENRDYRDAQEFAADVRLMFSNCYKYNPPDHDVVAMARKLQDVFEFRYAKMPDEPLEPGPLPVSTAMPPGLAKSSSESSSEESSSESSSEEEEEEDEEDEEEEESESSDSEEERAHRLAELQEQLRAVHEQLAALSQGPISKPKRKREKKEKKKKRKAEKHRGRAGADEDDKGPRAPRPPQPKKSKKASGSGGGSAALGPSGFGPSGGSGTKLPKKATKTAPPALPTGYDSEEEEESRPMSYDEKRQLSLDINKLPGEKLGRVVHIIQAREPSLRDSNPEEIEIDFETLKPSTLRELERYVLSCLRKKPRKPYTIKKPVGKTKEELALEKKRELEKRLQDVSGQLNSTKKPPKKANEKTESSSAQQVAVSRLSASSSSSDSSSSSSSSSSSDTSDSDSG

[6] = target: Bromodomain-containing protein 3 (Homo sapiens, UniProt Q15059, Y73A); assay: Displacement of Alexa Fluor 647 labelled ligand from His6-tagged BRD3 BD2(1 to 435 residues)/BD1 Y73A mutant (unknown origin) after 30 mins by TR-FRET assay; method in brief: as §1
Bromodomain-containing protein 3 (Homo sapiens, UniProt Q15059, Y73A), sequence (Q15059 2-726 Y73A limits assumed): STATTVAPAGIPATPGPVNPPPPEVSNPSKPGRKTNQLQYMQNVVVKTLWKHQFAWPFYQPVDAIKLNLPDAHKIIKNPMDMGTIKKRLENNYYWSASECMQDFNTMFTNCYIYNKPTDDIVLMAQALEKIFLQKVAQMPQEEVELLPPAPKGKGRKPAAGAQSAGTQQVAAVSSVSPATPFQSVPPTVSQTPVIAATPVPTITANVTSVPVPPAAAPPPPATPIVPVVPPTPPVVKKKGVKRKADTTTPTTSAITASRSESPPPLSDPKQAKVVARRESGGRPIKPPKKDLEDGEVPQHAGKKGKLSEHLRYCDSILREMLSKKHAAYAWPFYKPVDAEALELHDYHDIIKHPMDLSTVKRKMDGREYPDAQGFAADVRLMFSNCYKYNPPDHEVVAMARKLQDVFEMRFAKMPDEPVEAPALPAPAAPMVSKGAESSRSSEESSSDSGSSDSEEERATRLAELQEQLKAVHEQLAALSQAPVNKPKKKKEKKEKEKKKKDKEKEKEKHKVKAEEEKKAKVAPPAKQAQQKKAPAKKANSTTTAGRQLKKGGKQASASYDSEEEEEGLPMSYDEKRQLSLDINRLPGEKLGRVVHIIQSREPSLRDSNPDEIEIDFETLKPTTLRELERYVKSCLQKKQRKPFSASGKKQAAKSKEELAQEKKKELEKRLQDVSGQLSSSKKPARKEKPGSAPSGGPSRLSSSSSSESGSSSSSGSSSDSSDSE

[7] = target: Bromodomain-containing protein 4 (Homo sapiens, UniProt O60885, Y390A); assay: Displacement of Alexa Fluor 647 labelled ligand from His6-tagged BRD4 BD1 (1 to 477 residues)/BD2 Y390A mutant (unknown origin) after 30 mins by TR-FRET assay; method in brief: as §1
[8] = species: Homo sapiens; assay: as §2, with “displacement” for “inhibition”, “Alexa Fluor 647 labelled ligand from His6-tagged BRD4” for “TAF1”, “BD2 (1 to 477 residues)/BD1 Y97A mutant” for “BD2”
[9] = species: Homo sapiens; assay: Selectivity ratio, ratio of inhibition of CECR2 (unknown origin) to Displacement of biotinylated H4 peptide from ATAD2B bromodomain (unknown origin) by TR-FRET assay
[10] = target: T1, ATPase family AAA domain-containing protein 2 (Homo sapiens, UniProt Q6PL18); assay: Inhibition of ATAD2 bromodomain in human HUT78 chromatin lysate after 2 hrs by bromosphere competition binding assay
T1 sequence (Q6PL18 whole entry): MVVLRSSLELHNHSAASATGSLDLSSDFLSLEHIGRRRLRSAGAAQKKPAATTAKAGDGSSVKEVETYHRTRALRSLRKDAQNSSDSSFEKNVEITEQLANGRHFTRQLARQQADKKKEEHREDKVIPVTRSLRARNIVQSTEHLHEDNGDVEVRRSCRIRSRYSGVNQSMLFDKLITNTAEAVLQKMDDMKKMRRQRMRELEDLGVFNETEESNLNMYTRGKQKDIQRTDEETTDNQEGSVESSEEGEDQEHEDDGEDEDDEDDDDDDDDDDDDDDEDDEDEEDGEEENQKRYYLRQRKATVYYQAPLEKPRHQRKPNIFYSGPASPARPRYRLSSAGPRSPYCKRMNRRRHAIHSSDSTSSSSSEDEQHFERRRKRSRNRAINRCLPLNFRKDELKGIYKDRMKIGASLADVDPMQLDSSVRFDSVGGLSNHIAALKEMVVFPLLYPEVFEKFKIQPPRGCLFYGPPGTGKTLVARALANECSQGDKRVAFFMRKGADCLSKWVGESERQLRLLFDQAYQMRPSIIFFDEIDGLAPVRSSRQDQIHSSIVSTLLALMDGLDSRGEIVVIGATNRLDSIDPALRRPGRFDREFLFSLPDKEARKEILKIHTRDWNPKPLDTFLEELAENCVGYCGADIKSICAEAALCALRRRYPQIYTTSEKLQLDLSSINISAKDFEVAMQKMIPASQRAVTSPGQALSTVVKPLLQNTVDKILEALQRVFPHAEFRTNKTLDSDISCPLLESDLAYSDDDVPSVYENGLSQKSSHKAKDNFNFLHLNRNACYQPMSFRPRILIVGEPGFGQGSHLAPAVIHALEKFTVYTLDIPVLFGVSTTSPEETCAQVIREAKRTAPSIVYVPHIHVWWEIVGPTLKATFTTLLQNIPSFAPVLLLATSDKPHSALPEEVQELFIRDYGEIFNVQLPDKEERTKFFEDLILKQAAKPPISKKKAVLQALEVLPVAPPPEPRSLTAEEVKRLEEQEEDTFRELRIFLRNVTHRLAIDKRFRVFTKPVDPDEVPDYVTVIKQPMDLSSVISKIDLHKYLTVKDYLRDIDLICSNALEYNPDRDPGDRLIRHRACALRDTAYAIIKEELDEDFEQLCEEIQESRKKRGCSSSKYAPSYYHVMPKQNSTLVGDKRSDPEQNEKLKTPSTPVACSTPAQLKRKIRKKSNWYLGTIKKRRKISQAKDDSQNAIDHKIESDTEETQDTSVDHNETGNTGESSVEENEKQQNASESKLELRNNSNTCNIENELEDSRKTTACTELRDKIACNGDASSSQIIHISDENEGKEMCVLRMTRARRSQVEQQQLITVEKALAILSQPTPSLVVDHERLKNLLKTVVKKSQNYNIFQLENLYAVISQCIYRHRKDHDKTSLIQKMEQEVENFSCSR
Method in brief: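 Bromosphere chemoproteomic assay. Measures competitive inhibition of binding of endogenous full-length ATAD2 from Hut-78 cells.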

[11] = target: ATPase family AAA domain-containing protein 2B (Homo sapiens, UniProt Q9ULI0); assay: Displacement of biotinylated H4 peptide from ATAD2B bromodomain (unknown origin) by TR-FRET assay
ATPase family AAA domain-containing protein 2B, sequence (Q9ULI0 whole entry, the tested form may be a part): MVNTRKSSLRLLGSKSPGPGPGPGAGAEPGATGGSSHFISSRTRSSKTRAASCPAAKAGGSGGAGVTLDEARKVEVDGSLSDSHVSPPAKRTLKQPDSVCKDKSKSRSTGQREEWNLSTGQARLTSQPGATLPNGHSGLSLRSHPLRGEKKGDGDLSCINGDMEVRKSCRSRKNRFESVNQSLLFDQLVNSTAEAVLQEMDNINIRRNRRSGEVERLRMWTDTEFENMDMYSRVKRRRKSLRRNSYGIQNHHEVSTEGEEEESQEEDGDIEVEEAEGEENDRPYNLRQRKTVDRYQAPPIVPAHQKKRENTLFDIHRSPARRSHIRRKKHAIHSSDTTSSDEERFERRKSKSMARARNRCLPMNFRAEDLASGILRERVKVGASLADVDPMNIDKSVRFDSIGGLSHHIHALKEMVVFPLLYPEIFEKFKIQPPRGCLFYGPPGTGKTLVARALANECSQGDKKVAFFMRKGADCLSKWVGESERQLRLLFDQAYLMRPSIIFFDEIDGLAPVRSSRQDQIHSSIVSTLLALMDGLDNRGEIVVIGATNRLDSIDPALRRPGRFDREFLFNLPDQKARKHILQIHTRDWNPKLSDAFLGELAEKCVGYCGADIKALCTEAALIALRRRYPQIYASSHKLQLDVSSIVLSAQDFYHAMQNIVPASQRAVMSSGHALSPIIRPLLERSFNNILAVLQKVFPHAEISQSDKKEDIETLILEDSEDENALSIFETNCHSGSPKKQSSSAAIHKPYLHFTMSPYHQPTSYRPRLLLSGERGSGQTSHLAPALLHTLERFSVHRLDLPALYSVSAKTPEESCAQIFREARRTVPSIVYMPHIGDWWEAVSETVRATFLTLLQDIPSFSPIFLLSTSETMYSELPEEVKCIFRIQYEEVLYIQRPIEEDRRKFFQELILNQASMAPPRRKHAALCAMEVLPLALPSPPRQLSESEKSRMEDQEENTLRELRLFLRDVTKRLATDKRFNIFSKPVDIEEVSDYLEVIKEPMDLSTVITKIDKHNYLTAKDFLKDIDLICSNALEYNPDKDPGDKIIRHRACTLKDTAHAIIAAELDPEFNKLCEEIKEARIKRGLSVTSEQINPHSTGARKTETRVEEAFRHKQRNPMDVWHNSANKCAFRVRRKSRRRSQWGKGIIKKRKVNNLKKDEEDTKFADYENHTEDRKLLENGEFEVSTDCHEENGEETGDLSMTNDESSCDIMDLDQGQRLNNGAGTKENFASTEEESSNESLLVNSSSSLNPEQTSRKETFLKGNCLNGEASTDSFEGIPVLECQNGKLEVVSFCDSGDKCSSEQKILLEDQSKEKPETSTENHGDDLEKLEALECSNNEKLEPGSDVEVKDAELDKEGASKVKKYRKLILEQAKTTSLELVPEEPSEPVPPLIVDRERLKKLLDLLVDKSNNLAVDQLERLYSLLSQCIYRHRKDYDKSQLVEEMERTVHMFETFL

Bromodomain-containing protein 3 (Homo sapiens, UniProt Q15059, Y348A), sequence (Q15059 2-726 Y348A limits assumed): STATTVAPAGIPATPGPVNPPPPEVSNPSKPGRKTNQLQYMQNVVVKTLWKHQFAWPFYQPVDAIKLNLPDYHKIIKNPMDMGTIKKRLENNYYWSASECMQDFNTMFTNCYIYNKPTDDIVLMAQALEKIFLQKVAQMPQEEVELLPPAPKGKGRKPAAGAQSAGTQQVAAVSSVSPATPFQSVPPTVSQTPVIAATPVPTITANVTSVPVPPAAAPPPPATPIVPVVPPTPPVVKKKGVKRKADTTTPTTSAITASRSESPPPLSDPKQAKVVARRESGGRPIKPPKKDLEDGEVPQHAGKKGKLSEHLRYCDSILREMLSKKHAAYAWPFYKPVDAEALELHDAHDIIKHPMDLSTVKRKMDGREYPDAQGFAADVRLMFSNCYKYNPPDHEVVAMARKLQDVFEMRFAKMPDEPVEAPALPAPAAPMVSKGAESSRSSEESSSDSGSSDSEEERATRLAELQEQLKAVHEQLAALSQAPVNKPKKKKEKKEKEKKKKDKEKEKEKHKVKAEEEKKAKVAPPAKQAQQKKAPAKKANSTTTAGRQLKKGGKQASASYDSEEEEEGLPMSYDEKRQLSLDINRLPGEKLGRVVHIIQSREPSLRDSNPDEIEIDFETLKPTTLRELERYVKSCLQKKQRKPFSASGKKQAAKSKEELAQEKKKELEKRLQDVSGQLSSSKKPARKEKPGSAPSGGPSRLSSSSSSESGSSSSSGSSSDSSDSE

CC1(C2CC2)NC(=O)N(CC(=O)Nc2ccc(Br)c(S(=O)(=O)N3CCCCC3)c2)C1=O (racemic)
IC50 [1]: > 50.1 µM | IC50 [2]: 12.6 µM | Selectivity ratio [3]: > 10 | IC50 [4]: 25.1 µM | IC50 [5]: > 50.1 µM | IC50 [6]: 31.6 µM | IC50 [7]: 50.1 µM | Selectivity ratio [8]: 60 | Selectivity ratio [9]: > 10 | IC50 [10]: 3.98 µM | IC50 [11]: 0.501 µM
